Source: ChEMBL document CHEMBL3779809, “Bioactive Enmein-Type ent-Kaurane Diterpenoids from Isodon phyllostachys” (J Nat Prod, 2016)
Active and inactive are the calls of the source. The calls are words filed in the database; no cut-off is given here.

Key:
[1] = Cytotoxicity against human HL60 cells assessed as cell viability after 48 hrs by MTS assay; assay type: functional, cell-based; conditions: HL-60, 48 h
Procedure, shortened: (§1)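 Cells grown in RPMI-1640 or DMEM with 10% FBS at 37 °C, 5% CO2. Seeded, incubated 12 h, then exposed to a range of concentrations in triplicate for 48 h. Viability read by MTS reduction to formazan. IC50 calculated by Reed and Muench method; cis-platin positive control.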

[2] = (§2) Cytotoxicity against human SMMC7721 cells assessed growth inhibition at 40 uM after 48 hrs by MTS assay relative to control; assay type: functional; conditions: SMMC-7721, 48 h, read-out: GI
Procedure, shortened: (§3)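 Cultured in RPMI-1640 or DMEM with 10% FBS at 37 °C under 5% CO2. Cells seeded, given 12 h at 37 °C, then treated with compound at 40 μM for 48 h. Growth inhibition measured by MTS assay (formazan colorimetry).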

[3] = (§4) Cytotoxicity against human HL60 cells assessed growth inhibition at 40 uM after 48 hrs by MTS assay relative to control; assay type: functional; conditions: HL-60, 48 h, read-out: GI; procedure, shortened: as §3
A549 [4] = experiment: Cytotoxicity against human A549 cells assessed as cell viability after 48 hrs by MTS assay; assay type: functional, cell-based; conditions: A549, 48 h; procedure, shortened: as §1
A549 [5] = experiment: Cytotoxicity against human A549 cells assessed growth inhibition at 40 uM after 48 hrs by MTS assay relative to control; assay type: functional; conditions: for inhibition of growth at 40 µM: A549, 48 h, read-out: GI; procedure, shortened: as §3
MCF7 [6] = experiment: Cytotoxicity against human MCF7 cells assessed as cell viability after 48 hrs by MTS assay; assay type: functional, cell-based; conditions: MCF7, 48 h; procedure, shortened: as §1
[7] = Cytotoxicity against human SMMC7721 cells assessed as cell viability after 48 hrs by MTS assay; assay type: functional, cell-based; conditions: SMMC-7721, 48 h; procedure, shortened: as §1
SW480 [8] = experiment: Cytotoxicity against human SW480 cells assessed as cell viability after 48 hrs by MTS assay; assay type: functional, cell-based; conditions: SW480, 48 h; procedure, shortened: as §1
RAW264.7 = experiment: Inhibition of LPS-induced NO production in mouse RAW264.7 cells at 25 uM preincubated with compound followed by LPS challenge measured after 18 hrs by Griess method; assay type: functional, cell-based
Procedure, shortened: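 RAW264.7 macrophages seeded at 2 × 10^5 cells/well and treated with serial compound dilutions (maximum 25 μM), then stimulated with LPS 1 μg/mL for 18 h. Supernatant nitrite measured with Griess reagents, absorbance 550 nm. MG-132 positive control. Viability checked in parallel by MTT to exclude cytotoxic interference.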

SMMC-7721 = experiment: as §2; assay type: functional; procedure, shortened: as §3
HL-60 = experiment: as §4; assay type: functional; procedure, shortened: as §3
MCF7 [9] = experiment: Cytotoxicity against human MCF7 cells assessed growth inhibition at 40 uM after 48 hrs by MTS assay relative to control; assay type: functional; procedure, shortened: as §3
SW480 [10] = experiment: Cytotoxicity against human SW480 cells assessed growth inhibition at 40 uM after 48 hrs by MTS assay relative to control; assay type: functional; procedure, shortened: as §3

| IC50 (RAW264.7) [µM] | SMILES | IC50 [1] [µM] | inhibition of growth at 40 µM [2] [%] | inhibition of growth at 40 µM [3] [%] | IC50 (A549 [4]) [µM] | inhibition of growth at 40 µM (A549 [5]) [%] | IC50 (MCF7 [6]) [µM] | IC50 [7] [µM] | IC50 (SW480 [8]) [µM] | growth inhibition (GI) (SMMC-7721) | growth inhibition (GI) (HL-60) | growth inhibition (GI) (MCF7 [9]) | growth inhibition (GI) (SW480 [10]) | growth inhibition (GI) (A549 [5]) |
| --- | --- | --- | --- | --- | --- | --- | --- | --- | --- | --- | --- | --- | --- | --- |
| 3.56 | C=C1C(=O)[C@]23C[C@@H]1C[C@@H](O)[C@H]2[C@@]12CO[C@@H](O)[C@@H]1C(C)(C)CC[C@@H]2OC3=O | 10.3 | > 50 | > 50 | 14.3 | > 50 | 14 | 11.4 | 10.9 | – | – | – | – | – |
| 0.74 | C=C1C(=O)[C@]23C[C@@H]1CC[C@H]2[C@@]12CO[C@@H](O)[C@@H]1C(C)(C)CC[C@@H]2OC3=O | 2.1 | > 50 | > 50 | 2.1 | > 50 | 3.4 | 3.3 | 1.7 | – | – | – | – | – |
| 1.36 | C=C1C(=O)[C@]23C[C@@H]1CC[C@H]2C12[C@@H](OC)O[C@@H](O)[C@@H]1C(C)(C)CC[C@@H]2OC3=O (stereo partly specified) | 3.5 | > 50 | > 50 | 1.2 | > 50 | 3.9 | 4.7 | 3.9 | – | – | – | – | – |
| 7.42 | C=C1C(=O)[C@]23C[C@@H]1CC[C@H]2C12C(O)O[C@@H](O)[C@@H]1C(C)(C)CC[C@@H]2OC3=O (stereo partly specified) | 16.8 | > 50 | > 50 | 39 | > 50 | > 40 | 31.8 | 14.8 | – | – | – | – | – |
| 4.93 | C=C1C(=O)[C@@]23C[C@@H]1C[C@H]1O[C@@H]4OC[C@]5([C@H](CCC(C)(C)[C@@H]45)OC2=O)[C@H]13 | 15.4 | > 50 | > 50 | 14 | > 50 | 14 | 15.8 | 15.2 | – | – | – | – | – |
| 3.51 | C=C1C(=O)[C@]23C[C@@H]1C[C@@H](O)[C@H]2C12CO[C@@H]4OC[C@](C)(CC[C@@H]1OC3=O)[C@@H]42 (stereo partly specified) | 14.3 | > 50 | > 50 | 10.2 | > 50 | 13.7 | 12.5 | > 40 | – | – | – | – | – |
| 1.47 | C=C1C(=O)[C@]23C[C@@H]1CC[C@H]2C12C(O)O[C@@H](OC)[C@@H]1C(C)(C)CC[C@@H]2OC3=O (stereo partly specified) | 3 | > 50 | > 50 | 3.9 | > 50 | 2.4 | 4.2 | 3.2 | – | – | – | – | – |
| 1.56 | C=C1C(=O)[C@]23C[C@@H]1CC[C@H]2C12[C@H](OC)O[C@@H](O)[C@@H]1C(C)(C)CC[C@@H]2OC3=O (stereo partly specified) | 3.2 | > 50 | > 50 | 3.4 | > 50 | 3.2 | 5 | 4.6 | – | – | – | – | – |
| 3.53 | C=C1C(=O)[C@]23C[C@@H]1CC[C@H]2C12CO[C@@H](O)[C@@H]1C(C)(C)[C@@H](O)C[C@@H]2OC3=O (stereo partly specified) | 9.2 | > 50 | > 50 | 13.3 | > 50 | 15.7 | 9.8 | 5.5 | – | – | – | – | – |
| – | CC1(C)[C@@H]2C[C@@H]3OC(=O)[C@@]45C[C@H](CC[C@H]4[C@]34C(O[C@@H](O)[C@H]14)O2)[C@](C)(O)C5=O | > 40 | – | – | > 40 | – | > 40 | > 40 | > 40 | inactive | inactive | inactive | inactive | inactive |
| – | C[C@H]1C(=O)[C@]23C[C@@H]1CC[C@H]2C12CO[C@@H](O)[C@@H]1C(C)(C)[C@@H](O)C[C@@H]2OC3=O (stereo partly specified) | > 40 | – | – | > 40 | – | > 40 | > 40 | > 40 | inactive | inactive | inactive | inactive | inactive |
| – | C=C1C(=O)[C@]23C[C@@H]1C[C@@H](O)[C@H]2C12C(O)O[C@@H]4OC(O)[C@](C)(CC[C@@H]1OC3=O)[C@@H]42 (stereo partly specified) | > 40 | – | – | > 40 | – | > 40 | > 40 | > 40 | inactive | inactive | inactive | inactive | inactive |
| – | C[C@H]1C(=O)[C@]23C[C@@H]1CC[C@H]2C12CO[C@@H](O)[C@@H]1C(C)(C)CC[C@@H]2OC3=O (stereo partly specified) | > 40 | – | – | > 40 | – | > 40 | > 40 | > 40 | inactive | inactive | inactive | inactive | inactive |
